One data set has as its system Ipomoea hederacea. Kind of data set: Post-emergence herbicidal activity against Ipomoea hederacea (ivy-leaved morning glory) compound treated as foliar application measured after 2 weeks. In kind it is functional. In a few lines: (§1)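 Greenhouse post-emergence foliar screen in 64 cm² pots. Seed treatments were used on some species to aid germination. Plants were grown 7–21 days at 23–29 °C day/22–28 °C night under a 15 h photoperiod. Sprayed at 2–12 cm height and the 1–4 true leaf stage.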

Another data set concerns Veronica hederifolia. Kind of data set: Post-emergence herbicidal activity against Veronica hederifolia compound treated as foliar application measured after 2 weeks. In kind it is functional. In a few lines:
as §1

A further data set relates to Abutilon theophrasti. Kind of data set: Post-emergence herbicidal activity against Abutilon theophrasti (velvetleaf) compound treated as foliar application measured after 2 weeks. In kind it is functional. In a few lines: as §1
For a further data set, the system named is Amaranthus retroflexus. Kind of data set: Post-emergence herbicidal activity against Amaranthus retroflexus compound treated as foliar application measured after 2 weeks. In kind it is functional. Summed up:
as §1

The next data set deals with Ipomoea. Kind of data set: Post-emergence herbicidal activity against Ipomoea spp. compound treated as foliar application measured after 2 weeks. In kind it is functional. Summed up:
as §1

The subject of a further data set is Helianthus. Kind of data set: Post-emergence herbicidal activity against Helianthus spp. compound treated as foliar application measured after 2 weeks. In kind it is functional. In a few lines: as §1
The next data set relates to Chenopodium album. Kind of data set: Post-emergence herbicidal activity against Chenopodium album compound treated as foliar application measured after 2 weeks. Type of data set: functional. In a few lines: as §1
For the next data set, the system named is Datura stramonium. Kind of data set: Post-emergence herbicidal activity against Datura stramonium compound treated as foliar application measured after 2 weeks. Type of data set: functional. Summed up: as §1
A further data set relates to Xanthium strumarium. Kind of data set: Post-emergence herbicidal activity against Xanthium strumarium (cocklebur) compound treated as foliar application measured after 2 weeks. Type of data set: functional. In a few lines:
as §1

The test system of the next data set is Avena fatua. Kind of data set: Post-emergence herbicidal activity against Avena fatua compound treated as foliar application measured after 2 weeks. In kind it is functional. Summed up:
as §1

In the next data set the test system is Oryza sativa. Kind of data set: Phytotoxicity against Oryza sativa (rice). Type of data set: organism-based. Particulars: in vivo.
Another data set concerns Digitaria sanguinalis. Kind of data set: Post-emergence herbicidal activity against Digitaria sanguinalis (hairy crabgrass) compound treated as foliar application measured after 2 weeks. Type of data set: functional. In a few lines:
as §1

In another data set the test system is Sorghum halepense. Kind of data set: Post-emergence herbicidal activity against Sorghum halepense (Johnson grass) compound treated as foliar application measured after 2 weeks. Type of data set: functional. In a few lines:
as §1

The next data set deals with Setaria faberi. Kind of data set: Post-emergence herbicidal activity against Setaria faberi (Giant Foxtail) compound treated as foliar application measured after 2 weeks. Type of data set: functional. Summed up: as §1
The subject of a further data set is Echinochloa crus-galli. Kind of data set: Post-emergence herbicidal activity against Echinochloa crus-galli (barnyard grass) compound treated as foliar application measured after 2 weeks. Type of data set: functional. In a few lines: as §1
For a further data set, the system named is Alopecurus. Kind of data set: Post-emergence herbicidal activity against Alopecurus spp. compound treated as foliar application measured after 2 weeks. Type of data set: functional. Summed up: as §1
The test system of another data set is Fallopia convolvulus. Kind of data set: Post-emergence herbicidal activity against Fallopia convolvulus compound treated as foliar application measured after 2 weeks. In kind it is functional. In a few lines: as §1
For a further data set, the system named is Stellaria media. Kind of data set: Post-emergence herbicidal activity against Stellaria media compound treated as foliar application measured after 2 weeks. In kind it is functional. Summed up:
as §1

Data set [1] can be described thus: Inhibition of acetolactatae synthase. Particulars: read-out: I50. Summed up: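 Barley ALS: etiolated shoots of 5–6 d old Hector Spring barley homogenized at 0–4 °C in 20 mM HEPES pH 7.2, 1 mM EDTA, 5 mM DTT, then 33% (NH4)2SO4 cut. Reaction: 20 mM HEPES pH 7.2, 5 mM MgCl2, 0.25 mM TPP, FAD, 22.5 mM pyruvate, 0.7% DMSO final, 37 °C, 30 min. Acid decarboxylation to acetoin, then creatine/1-naphthol colour read at 530 nm. Reported as I50 (nM).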

Structures are written as SMILES.

`COc1cnc(OC)n2nc(NS(=O)(=O)c3c(OCCCF)cccc3C(F)(F)F)nc12`: the GR80 in the data set with Ipomoea hederacea, in the data set on Veronica hederifolia, with Abutilon theophrasti, in the data set with Amaranthus retroflexus, with Ipomoea and in the data set on Helianthus was 15 ppm in each case. Also, the GR80 is recorded as 15 ppm with Chenopodium album; 15 ppm in the data set with Datura stramonium; 15 ppm in the data set with Xanthium strumarium; 250 ppm with Avena fatua; 250 ppm in the data set with Digitaria sanguinalis; 250 ppm in the data set with Sorghum halepense. Further, the GR80 turned out to be 250 ppm with Setaria faberi; 125 ppm with Echinochloa crus-galli; 250 ppm in the data set on Alopecurus; 15 ppm in the data set on Fallopia convolvulus; 15 ppm in the data set on Stellaria media. Also, the GR20 in the data set with Oryza sativa is listed as above 250 ppm.
`COc1cc2nc(NS(=O)(=O)c3c(Cl)cccc3Cl)nn2c(OC)n1`: the GR80 in the data set with Ipomoea hederacea, in the data set with Veronica hederifolia, with Abutilon theophrasti, in the data set on Amaranthus retroflexus, in the data set with Ipomoea and in the data set with Helianthus was above 1000 ppm each time. Further, the GR80 in the data set on Chenopodium album, in the data set on Datura stramonium, in the data set with Xanthium strumarium, with Avena fatua, with Digitaria sanguinalis and with Sorghum halepense was above 1000 ppm each time. The GR80 with Setaria faberi, with Echinochloa crus-galli, in the data set on Alopecurus, in the data set on Fallopia convolvulus and with Stellaria media was above 1000 ppm in each case. In addition, the IC50 in data set [1] came out at 195 nM. In addition, the GR20 in the data set on Oryza sativa is on record as above 1000 ppm.
For the compound `COc1ccccc1S(=O)(=O)Nc1nc2c(OC)cnc(OC)n2n1`, the GR80 with Ipomoea hederacea, in the data set with Veronica hederifolia, in the data set on Abutilon theophrasti, in the data set on Amaranthus retroflexus, with Ipomoea and in the data set on Helianthus was 1 ppm in each case. Besides, the GR80 in the data set with Chenopodium album, with Datura stramonium, with Xanthium strumarium, in the data set on Avena fatua, with Digitaria sanguinalis and in the data set with Sorghum halepense was 1 ppm in each case. Moreover, the GR80 is on record as 1 ppm in the data set with Setaria faberi; 2 ppm with Echinochloa crus-galli; 1 ppm in the data set with Alopecurus; 1 ppm with Fallopia convolvulus; 1 ppm in the data set with Stellaria media. The compound also returned a GR20 in the data set on Oryza sativa below 1 ppm.
On to `COc1cnc(OC)n2nc(NS(=O)(=O)c3ccccc3C(F)(F)F)nc12`, for which the GR80 in the data set on Ipomoea hederacea, in the data set with Veronica hederifolia, in the data set on Abutilon theophrasti, with Amaranthus retroflexus, with Ipomoea and in the data set on Helianthus was 13 ppm in each case. Also, the GR80 is given as 13 ppm in the data set on Chenopodium album; 13 ppm with Datura stramonium; 13 ppm in the data set with Xanthium strumarium; 435 ppm in the data set with Avena fatua; 435 ppm with Digitaria sanguinalis; 435 ppm in the data set on Sorghum halepense. In addition, the GR80 in the data set with Setaria faberi is 435 ppm; with Echinochloa crus-galli, 250 ppm; in the data set on Alopecurus it was 435 ppm; in the data set on Fallopia convolvulus, 13 ppm; with Stellaria media it was 13 ppm. Further, the GR20 in the data set with Oryza sativa was below 1 ppm.
Turning to `COc1cnc(OC)n2nc(NS(=O)(=O)c3cc(Cl)ccc3Cl)nc12`, the GR80 in the data set with Ipomoea hederacea, with Veronica hederifolia, in the data set on Abutilon theophrasti, in the data set with Amaranthus retroflexus, in the data set with Ipomoea and with Helianthus was 19 ppm each time. Also, the GR80 with Chenopodium album is 19 ppm; in the data set with Datura stramonium, 19 ppm; in the data set with Xanthium strumarium, 19 ppm; in the data set on Avena fatua it was above 1000 ppm; in the data set with Digitaria sanguinalis, above 1000 ppm; in the data set on Sorghum halepense it was above 1000 ppm. Further, the GR80 in the data set on Setaria faberi is listed as above 1000 ppm; with Echinochloa crus-galli, 1000 ppm; in the data set with Alopecurus, above 1000 ppm; in the data set with Fallopia convolvulus, 19 ppm; with Stellaria media, 19 ppm. In the data set with Oryza sativa, this compound gave a GR20 below 2 ppm.
`COc1cnc(OC)n2nc(NS(=O)(=O)c3cc(Cl)cc(Cl)c3)nc12`: the GR80 in the data set with Ipomoea hederacea, in the data set on Veronica hederifolia, in the data set with Abutilon theophrasti, in the data set on Amaranthus retroflexus, in the data set with Ipomoea and in the data set on Helianthus was 126 ppm each time. The GR80 in the data set on Chenopodium album is listed as 126 ppm; with Datura stramonium it was 126 ppm; in the data set on Xanthium strumarium, 126 ppm; in the data set on Avena fatua, above 1000 ppm; in the data set on Digitaria sanguinalis, above 1000 ppm; in the data set on Sorghum halepense, above 1000 ppm. Besides, the GR80 with Setaria faberi is above 1000 ppm; in the data set on Echinochloa crus-galli it was above 1000 ppm; with Alopecurus, above 1000 ppm; in the data set on Fallopia convolvulus it was 126 ppm; in the data set with Stellaria media, 126 ppm. The GR20 in the data set with Oryza sativa came to 62 ppm.
Take `COc1cccc(OC)c1S(=O)(=O)Nc1nc2c(OC)cnc(OC)n2n1`: the GR80 in the data set with Ipomoea hederacea, with Veronica hederifolia, in the data set on Abutilon theophrasti, in the data set on Amaranthus retroflexus, in the data set on Ipomoea and in the data set with Helianthus was 0.5 ppm each time. Moreover, the GR80 in the data set on Chenopodium album is recorded as 0.5 ppm; in the data set with Datura stramonium it was 0.5 ppm; in the data set with Xanthium strumarium, 0.5 ppm; in the data set on Avena fatua, below 0.1 ppm; in the data set with Digitaria sanguinalis, below 0.1 ppm; in the data set on Sorghum halepense, below 0.1 ppm. Also, the GR80 is given as below 0.1 ppm with Setaria faberi; below 0.5 ppm in the data set with Echinochloa crus-galli; below 0.1 ppm in the data set with Alopecurus; 0.5 ppm in the data set with Fallopia convolvulus; 0.5 ppm with Stellaria media. The compound further displayed a GR20 in the data set on Oryza sativa below 0.5 ppm.
As for `COc1cccc(C(F)(F)F)c1S(=O)(=O)Nc1nc2c(OC)cnc(OC)n2n1`, the GR80 with Ipomoea hederacea, with Veronica hederifolia, in the data set with Abutilon theophrasti, with Amaranthus retroflexus, with Ipomoea and with Helianthus was below 0.2 ppm throughout. Also, the GR80 with Chenopodium album is recorded as below 0.2 ppm; in the data set on Datura stramonium it was below 0.2 ppm; in the data set on Xanthium strumarium, below 0.2 ppm; in the data set on Avena fatua, 1 ppm; in the data set on Digitaria sanguinalis it was 1 ppm; in the data set on Sorghum halepense, 1 ppm. The GR80 was 1 ppm with Setaria faberi; 1 ppm with Echinochloa crus-galli; 1 ppm in the data set on Alopecurus; below 0.2 ppm with Fallopia convolvulus; below 0.2 ppm with Stellaria media. This compound also displayed a GR20 in the data set on Oryza sativa of 2 ppm.

The record behind these values is ChEMBL document CHEMBL3046654, “Penoxsulam--structure-activity relationships of triazolopyrimidine sulfonamides” (Bioorg Med Chem, 2009).
